According to ChEMBL document CHEMBL4152188, “Design, synthesis and biological evaluation of C(4) substituted monobactams as antibacterial agents against multidrug-resistant Gram-negative bacteria” (Eur J Med Chem, 2018):
Converted amounts (≈) assume the structure as drawn.

Key:
Type in all cases: functional
Escherichia coli [1] = assay: Antibacterial activity against extended-spectrum beta-lactamase producing Escherichia coli isolate 212648 after 18 hrs by CLSI broth microdilution method; details: isolate 212648, 18 h
Escherichia coli [2] = assay: Selectivity index, ratio of MIC for against extended-spectrum beta-lactamase producing Escherichia coli isolate 208687 to MIC for extended-spectrum beta-lactamase producing Escherichia coli isolate 208687 in presence of BPL
Escherichia coli [3] = assay: Antibacterial activity against Escherichia coli isolate 210737 after 18 hrs by CLSI broth microdilution method; details: isolate 210737, 18 h
Escherichia coli [4] = assay: Antibacterial activity against extended-spectrum beta-lactamase producing Escherichia coli isolate 208687 after 18 hrs by CLSI broth microdilution method; details: isolate 208687, 18 h
Escherichia coli [5] = assay: Antibacterial activity against extended-spectrum beta-lactamase producing Escherichia coli isolate 208687 after 18 hrs in presence of BPL by CLSI broth microdilution method; details: isolate 208687, 18 h
Summary of the method: (§1)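 CLSI broth microdilution against clinical isolates (ESBL E. coli, KPC-2 MDR K. pneumoniae, IMP-4 MDR P. aeruginosa; five per species). Iron limitation: Mueller-Hinton broth supplemented with 16 mg/liter 2,2'-bipyridyl to complex iron and induce iron uptake systems. Read-out: MIC.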

Escherichia coli [6] = assay: Antibacterial activity against Escherichia coli isolate 210737 after 18 hrs in presence of BPL by CLSI broth microdilution method; details: isolate 210737, 18 h; summary of the method: as §1
Escherichia coli [7] = assay: Selectivity index, ratio of MIC for against Escherichia coli isolate 210737 to MIC for Escherichia coli isolate 210737 in presence of BPL
Escherichia coli [8] = assay: Antibacterial activity against extended-spectrum beta-lactamase producing Escherichia coli isolate 212648 after 18 hrs in presence of BPL by CLSI broth microdilution method; details: isolate 212648, 18 h; summary of the method: as §1
Escherichia coli [9] = assay: Selectivity index, ratio of MIC for against extended-spectrum beta-lactamase producing Escherichia coli isolate 212648 to MIC for extended-spectrum beta-lactamase producing Escherichia coli isolate 212648 in presence of BPL
Escherichia coli [10] = assay: Antibacterial activity against extended-spectrum beta-lactamase producing Escherichia coli isolate 209285 after 18 hrs by CLSI broth microdilution method; details: isolate 209285, 18 h
Escherichia coli [11] = assay: Antibacterial activity against extended-spectrum beta-lactamase producing Escherichia coli isolate 209285 after 18 hrs in presence of BPL by CLSI broth microdilution method; details: isolate 209285, 18 h; summary of the method: as §1
Escherichia coli [12] = assay: Selectivity index, ratio of MIC for against extended-spectrum beta-lactamase producing Escherichia coli isolate 209285 to MIC for extended-spectrum beta-lactamase producing Escherichia coli isolate 209285 in presence of BPL
Escherichia coli [13] = assay: Antibacterial activity against extended-spectrum beta-lactamase producing Escherichia coli isolate 106342 after 18 hrs by CLSI broth microdilution method; details: isolate 106342, 18 h
Escherichia coli [14] = assay: Antibacterial activity against extended-spectrum beta-lactamase producing Escherichia coli isolate 106342 after 18 hrs in presence of BPL by CLSI broth microdilution method; details: isolate 106342, 18 h; summary of the method: as §1
Escherichia coli [15] = assay: Selectivity index, ratio of MIC for against extended-spectrum beta-lactamase producing Escherichia coli isolate 106342 to MIC for extended-spectrum beta-lactamase producing Escherichia coli isolate 106342 in presence of BPL
Klebsiella pneumoniae [16] = assay: Antibacterial activity against KPC-2 producing Klebsiella pneumoniae isolate 212423 after 18 hrs by CLSI broth microdilution method; details: isolate 212423, 18 h
Klebsiella pneumoniae [17] = assay: Antibacterial activity against KPC-2 producing Klebsiella pneumoniae isolate 212423 after 18 hrs in presence of BPL by CLSI broth microdilution method; details: isolate 212423, 18 h; summary of the method: as §1
Klebsiella pneumoniae [18] = assay: Selectivity index, ratio of MIC for against KPC-2 producing Klebsiella pneumoniae isolate 212423 to MIC for against KPC-2 producing Klebsiella pneumoniae isolate 212423 in presence of BPL
Klebsiella pneumoniae [19] = assay: Antibacterial activity against KPC-2 producing Klebsiella pneumoniae isolate 209632 after 18 hrs by CLSI broth microdilution method; details: isolate 209632, 18 h
Klebsiella pneumoniae [20] = assay: Antibacterial activity against KPC-2 producing Klebsiella pneumoniae isolate 209632 after 18 hrs in presence of BPL by CLSI broth microdilution method; details: isolate 209632, 18 h; summary of the method: as §1
Klebsiella pneumoniae [21] = assay: Selectivity index, ratio of MIC for against KPC-2 producing Klebsiella pneumoniae isolate 209632 to MIC for against KPC-2 producing Klebsiella pneumoniae isolate 209632 in presence of BPL
Klebsiella pneumoniae [22] = assay: Antibacterial activity against KPC-2 producing Klebsiella pneumoniae isolate 209735 after 18 hrs by CLSI broth microdilution method; details: isolate 209735, 18 h
Klebsiella pneumoniae [23] = assay: Antibacterial activity against KPC-2 producing Klebsiella pneumoniae isolate 209735 after 18 hrs in presence of BPL by CLSI broth microdilution method; details: isolate 209735, 18 h; summary of the method: as §1
Klebsiella pneumoniae [24] = assay: Selectivity index, ratio of MIC for against KPC-2 producing Klebsiella pneumoniae isolate 209735 to MIC for against KPC-2 producing Klebsiella pneumoniae isolate 209735 in presence of BPL
Klebsiella pneumoniae [25] = assay: Antibacterial activity against KPC-2 producing Klebsiella pneumoniae isolate 212232 after 18 hrs by CLSI broth microdilution method; details: isolate 212232, 18 h
Klebsiella pneumoniae [26] = assay: Antibacterial activity against KPC-2 producing Klebsiella pneumoniae isolate 212232 after 18 hrs in presence of BPL by CLSI broth microdilution method; details: isolate 212232, 18 h; summary of the method: as §1
Klebsiella pneumoniae [27] = assay: Selectivity index, ratio of MIC for against KPC-2 producing Klebsiella pneumoniae isolate 212232 to MIC for against KPC-2 producing Klebsiella pneumoniae isolate 212232 in presence of BPL
Klebsiella pneumoniae [28] = assay: Antibacterial activity against KPC-2 producing Klebsiella pneumoniae isolate 212229 after 18 hrs by CLSI broth microdilution method; details: isolate 212229, 18 h
Klebsiella pneumoniae [29] = assay: Antibacterial activity against KPC-2 producing Klebsiella pneumoniae isolate 212229 after 18 hrs in presence of BPL by CLSI broth microdilution method; details: isolate 212229, 18 h; summary of the method: as §1
Klebsiella pneumoniae [30] = assay: Selectivity index, ratio of MIC for against KPC-2 producing Klebsiella pneumoniae isolate 212229 to MIC for against KPC-2 producing Klebsiella pneumoniae isolate 212229 in presence of BPL
Pseudomonas aeruginosa [31] = assay: Antibacterial activity against IMP-4 producing Pseudomonas aeruginosa isolate 212886 after 18 hrs by CLSI broth microdilution method; details: isolate 212886, 18 h
Pseudomonas aeruginosa [32] = assay: Antibacterial activity against IMP-4 producing Pseudomonas aeruginosa isolate 212886 after 18 hrs in presence of BPL by CLSI broth microdilution method; details: isolate 212886, 18 h; summary of the method: as §1
Pseudomonas aeruginosa [33] = assay: Antibacterial activity against IMP-4 producing Pseudomonas aeruginosa isolate 209471 after 18 hrs by CLSI broth microdilution method; details: isolate 209471, 18 h
Pseudomonas aeruginosa [34] = assay: Antibacterial activity against IMP-4 producing Pseudomonas aeruginosa isolate 209471 after 18 hrs in presence of BPL by CLSI broth microdilution method; details: isolate 209471, 18 h; summary of the method: as §1
Pseudomonas aeruginosa [35] = assay: Antibacterial activity against IMP-4 producing Pseudomonas aeruginosa isolate 208247 after 18 hrs by CLSI broth microdilution method; details: isolate 208247, 18 h
Pseudomonas aeruginosa [36] = assay: Antibacterial activity against IMP-4 producing Pseudomonas aeruginosa isolate 208247 after 18 hrs in presence of BPL by CLSI broth microdilution method; details: isolate 208247, 18 h; summary of the method: as §1
Pseudomonas aeruginosa [37] = assay: Selectivity index, ratio of MIC for against IMP-4 producing Pseudomonas aeruginosa isolate 208247 to MIC for against IMP-4 producing Pseudomonas aeruginosa isolate 208247 in presence of BPL
Pseudomonas aeruginosa [38] = assay: Antibacterial activity against IMP-4 producing Pseudomonas aeruginosa isolate 209321 after 18 hrs by CLSI broth microdilution method; details: isolate 209321, 18 h
Pseudomonas aeruginosa [39] = assay: Antibacterial activity against IMP-4 producing Pseudomonas aeruginosa isolate 209321 after 18 hrs in presence of BPL by CLSI broth microdilution method; details: isolate 209321, 18 h; summary of the method: as §1
Pseudomonas aeruginosa [40] = assay: Antibacterial activity against IMP-4 producing Pseudomonas aeruginosa isolate 207272 after 18 hrs by CLSI broth microdilution method; details: isolate 207272, 18 h
Pseudomonas aeruginosa [41] = assay: Antibacterial activity against IMP-4 producing Pseudomonas aeruginosa isolate 207272 after 18 hrs in presence of BPL by CLSI broth microdilution method; details: isolate 207272, 18 h; summary of the method: as §1
Pseudomonas aeruginosa [42] = assay: Selectivity index, ratio of MIC for against IMP-4 producing Pseudomonas aeruginosa isolate 207272 to MIC for against IMP-4 producing Pseudomonas aeruginosa isolate 207272 in presence of BPL

Cc1csc(SC[C@@H]2[C@H](NC(=O)/C(=N\OC(c3cc(=O)c(O)cn3O)C(C)C)c3csc(N)n3)C(=O)N2S(=O)(=O)O)n1 (some centres not stated)
MIC (Escherichia coli [1]): 1 µg/mL (≈ 1.52 µM) | Selectivity Index (Escherichia coli [2]): 8 | MIC (Escherichia coli [3]): 0.5 µg/mL (≈ 0.758 µM) | MIC (Escherichia coli [4]): 2 µg/mL (≈ 3.03 µM) | MIC (Escherichia coli [5]): 0.25 µg/mL | MIC (Escherichia coli [6]): 0.25 µg/mL | Selectivity Index (Escherichia coli [7]): 2 | MIC (Escherichia coli [8]): 1 µg/mL | Selectivity Index (Escherichia coli [9]): 1 | MIC (Escherichia coli [10]): 2 µg/mL (≈ 3.03 µM) | MIC (Escherichia coli [11]): 1 µg/mL | Selectivity Index (Escherichia coli [12]): 2 | MIC (Escherichia coli [13]): 2 µg/mL (≈ 3.03 µM) | MIC (Escherichia coli [14]): 2 µg/mL | Selectivity Index (Escherichia coli [15]): 1 | MIC (Klebsiella pneumoniae [16]): 2 µg/mL (≈ 3.03 µM) | MIC (Klebsiella pneumoniae [17]): 1 µg/mL | Selectivity Index (Klebsiella pneumoniae [18]): 2 | MIC (Klebsiella pneumoniae [19]): 1 µg/mL (≈ 1.52 µM) | MIC (Klebsiella pneumoniae [20]): 0.5 µg/mL | Selectivity Index (Klebsiella pneumoniae [21]): 2 | MIC (Klebsiella pneumoniae [22]): 2 µg/mL (≈ 3.03 µM) | MIC (Klebsiella pneumoniae [23]): 2 µg/mL | Selectivity Index (Klebsiella pneumoniae [24]): 1 | MIC (Klebsiella pneumoniae [25]): 2 µg/mL (≈ 3.03 µM) | MIC (Klebsiella pneumoniae [26]): 1 µg/mL | Selectivity Index (Klebsiella pneumoniae [27]): 2 | MIC (Klebsiella pneumoniae [28]): 1 µg/mL (≈ 1.52 µM) | MIC (Klebsiella pneumoniae [29]): 0.5 µg/mL | Selectivity Index (Klebsiella pneumoniae [30]): 2 | MIC (Pseudomonas aeruginosa [31]): > 64 µg/mL | MIC (Pseudomonas aeruginosa [32]): > 64 µg/mL | MIC (Pseudomonas aeruginosa [33]): > 64 µg/mL | MIC (Pseudomonas aeruginosa [34]): > 64 µg/mL | MIC (Pseudomonas aeruginosa [35]): 64 µg/mL (≈ 97 µM) | MIC (Pseudomonas aeruginosa [36]): 64 µg/mL | Selectivity Index (Pseudomonas aeruginosa [37]): 1 | MIC (Pseudomonas aeruginosa [38]): > 64 µg/mL | MIC (Pseudomonas aeruginosa [39]): > 64 µg/mL | MIC (Pseudomonas aeruginosa [40]): 64 µg/mL (≈ 97 µM) | MIC (Pseudomonas aeruginosa [41]): 64 µg/mL | Selectivity Index (Pseudomonas aeruginosa [42]): 1

CC(C)C(O/N=C(\C(=O)NC1C(=O)N(S(=O)(=O)O)C12CCOCC2)c1csc(N)n1)c1cc(=O)c(O)cn1O (configuration not stated)
MIC (Escherichia coli [1]): 8 µg/mL (≈ 13.6 µM) | Selectivity Index (Escherichia coli [2]): 4 | MIC (Escherichia coli [3]): 1 µg/mL (≈ 1.7 µM) | MIC (Escherichia coli [4]): 4 µg/mL (≈ 6.82 µM) | MIC (Escherichia coli [5]): 1 µg/mL | MIC (Escherichia coli [6]): 1 µg/mL | Selectivity Index (Escherichia coli [7]): 1 | MIC (Escherichia coli [8]): 2 µg/mL | Selectivity Index (Escherichia coli [9]): 4 | MIC (Escherichia coli [10]): 16 µg/mL (≈ 27.3 µM) | MIC (Escherichia coli [11]): 8 µg/mL | Selectivity Index (Escherichia coli [12]): 2 | MIC (Escherichia coli [13]): 8 µg/mL (≈ 13.6 µM) | MIC (Escherichia coli [14]): 4 µg/mL | Selectivity Index (Escherichia coli [15]): 2 | MIC (Klebsiella pneumoniae [16]): 4 µg/mL (≈ 6.82 µM) | MIC (Klebsiella pneumoniae [17]): 2 µg/mL | Selectivity Index (Klebsiella pneumoniae [18]): 2 | MIC (Klebsiella pneumoniae [19]): 4 µg/mL (≈ 6.82 µM) | MIC (Klebsiella pneumoniae [20]): 1 µg/mL | Selectivity Index (Klebsiella pneumoniae [21]): 4 | MIC (Klebsiella pneumoniae [22]): 4 µg/mL (≈ 6.82 µM) | MIC (Klebsiella pneumoniae [23]): 1 µg/mL | Selectivity Index (Klebsiella pneumoniae [24]): 4 | MIC (Klebsiella pneumoniae [25]): 2 µg/mL (≈ 3.41 µM) | MIC (Klebsiella pneumoniae [26]): 0.06 µg/mL | Selectivity Index (Klebsiella pneumoniae [27]): 32 | MIC (Klebsiella pneumoniae [28]): 8 µg/mL (≈ 13.6 µM) | MIC (Klebsiella pneumoniae [29]): 1 µg/mL | Selectivity Index (Klebsiella pneumoniae [30]): 8 | MIC (Pseudomonas aeruginosa [31]): > 64 µg/mL | MIC (Pseudomonas aeruginosa [32]): > 64 µg/mL | MIC (Pseudomonas aeruginosa [33]): > 64 µg/mL | MIC (Pseudomonas aeruginosa [34]): > 64 µg/mL | MIC (Pseudomonas aeruginosa [35]): > 64 µg/mL | MIC (Pseudomonas aeruginosa [36]): 64 µg/mL | MIC (Pseudomonas aeruginosa [38]): > 64 µg/mL | MIC (Pseudomonas aeruginosa [39]): > 64 µg/mL | MIC (Pseudomonas aeruginosa [40]): > 64 µg/mL | MIC (Pseudomonas aeruginosa [41]): 64 µg/mL
